71 compounds from ChEMBL document CHEMBL4513216, “Probing the Open Global Health Chemical Diversity Library for Multistage-Active Starting Points for Next-Generation Antimalarials” (ACS Infect Dis, 2020) can be followed below.

Structures are written as SMILES.

The series in a line: Toxicity liver stage against HepG2, at 10uM. It is filed as cell-based. Also noted: test concentration 10 uM, cell line HepG2-A16-CD81EGFP. As to conditions: human, HepG2-A16-CD81EGFP cells; read-out: INHIBITION
In short, it runs like this:
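Uninfected HepG2-A16-CD81EGFP cells, 3 × 10^3 per well, 1536-well, plated on prespotted compound at 10 μM final, parasite-free screening media added to match infected plates; puromycin 10 μM positive, DMSO 0.5% negative; run in parallel with 48 h PbLuc assay at 37 °C, 5% CO2; viability by CellTiter-Glo luminescence, normalized to controls.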
For the compound `COc1cccc(CSCC(=O)NCc2cccnc2)c1`, the cytotoxicity at 10 µM was -46.3%.

For the compound `Cc1noc(C2CCC3(CCN(C(=O)c4c(C)noc4C)CC3)O2)n1` (stereo unspecified), the cytotoxicity at 10 µM is -10.6%.

On to `CCN1CC2(CCC1=O)CCN(Cc1cccc(OC(F)F)c1)CC2`, for which the cytotoxicity at 10 µM is -16.5%.

As to `COc1ccc(C2=CCN(C(=O)CN(C)CC(C)C#N)CC2)cc1` (stereo unspecified), the cytotoxicity at 10 µM was -9.52%.

For `Cc1nnc(CNC(C)c2cc(C)c(F)c(C)c2)s1` (stereo unspecified), the cytotoxicity at 10 µM was -3.7%.

In the case of `N#Cc1ccc(CNc2cnn(CCN3CCOCC3)c2)cc1`, the cytotoxicity at 10 µM is -5.75%.

Turning to `O=S(=O)(CCCn1cncn1)Cc1ccc(F)cc1Cl`, the cytotoxicity at 10 µM was 7.49%.

Consider `CCn1cc(NC(=O)c2cccc(OCC(F)(F)F)n2)cn1`, for which the cytotoxicity at 10 µM is -9.43%.

With `Cc1ccnc(C(NC(=O)c2ccc(O)nc2C)C2CC2)n1` (stereo unspecified), the cytotoxicity at 10 µM is -5.3%.

On to `CCNc1ncc(CN(Cc2ccccc2)CC(C)CO)cn1` (stereo unspecified), for which the cytotoxicity at 10 µM amounted to 6.33%.

In the case of `Cc1n[nH]c(C)c1CNc1nc(-c2ccco2)nc2c1CCNCC2`, the cytotoxicity at 10 µM is -3.43%.

`Cc1nc([C@@H]2C[C@@H]3CCN(C(=O)Cc4cccc(F)c4)C[C@H]3O2)no1`: the cytotoxicity at 10 µM was 4.17%.

Consider `CN(CC(N)=O)C(=O)CCCn1ccc2cc(Cl)ccc21`, for which the cytotoxicity at 10 µM was -2.13%.

With `Cc1[nH]nc2ncc(C(=O)N3CCN(C(C)(C)C)CC3)cc12`, the cytotoxicity at 10 µM is -4.36%.

With `COC(=O)c1cccn1C1CCN(C(=O)c2cn[nH]c2C)CC1`, the cytotoxicity at 10 µM was -7.64%.

As for `CCn1ncnc1C(C)NC(=O)C1CCN(C(C)C)CC1` (stereo unspecified), the cytotoxicity at 10 µM worked out at 18.5%.

For the compound `CNC(=O)c1ccc(C(=O)N2CCCC(n3ccnc3C)C2)cn1` (stereo unspecified), the cytotoxicity at 10 µM was -0.248%.

`Cc1noc([C@H]2COC[C@H]3CN(C(=O)Cc4cccs4)C[C@H]32)n1`: the cytotoxicity at 10 µM was 3.3%.

As for `Cn1cnnc1C1CCCN(C(=O)Cc2ccc3c(c2)OCCO3)C1` (stereo unspecified), the cytotoxicity at 10 µM was determined as 0.626%.

As for `COCc1nc(NC(C)c2c(C)n[nH]c2C)c2cnn(C)c2n1` (stereo unspecified), the cytotoxicity at 10 µM was -13.4%.

Turning to `CCCc1n[nH]c(C2CN(C(=O)c3ccco3)CCO2)n1` (stereo unspecified), the cytotoxicity at 10 µM is -2.7%.

In the case of `Cc1ccc2[nH]c(=O)cc(C(=O)NCCCn3nccc3C3CC3)c2c1`, the cytotoxicity at 10 µM is -4.35%.

As to `Cc1cnc(NCCCN2CCc3ccccc32)nc1`, the cytotoxicity at 10 µM was 2.24%.

Consider `Cc1ccsc1C(=O)Nc1cnn(CC(=O)NC2CCCC2)c1`, for which the cytotoxicity at 10 µM was -1.65%.

`CCn1ccnc1CN1CCCC1Cn1cc(C)cn1` (stereo unspecified): the cytotoxicity at 10 µM is -14.3%.

On to `CC(C)(C)CN[C@@H]1CO[C@H](CNC(=O)C2CCCC2)[C@H]1O`, for which the cytotoxicity at 10 µM was -9.03%.

`O=C(c1ccco1)N1CC[C@@H]2O[C@@H](COCC3CCOCC3)CC[C@@H]21`: the cytotoxicity at 10 µM worked out at 1.95%.

Regarding `Cc1ccc(CN2Cc3nccn3CC(Cn3cccn3)C2)s1` (stereo unspecified), the cytotoxicity at 10 µM is -101%.

For `O=C(CCSc1ccc(F)cc1)N1CCN(c2cnccn2)CC1`, the cytotoxicity at 10 µM is -42.8%.

`CCOc1cccc(C(C)NC(=O)N2CCC(C(N)=O)CC2)c1` (stereo unspecified): the cytotoxicity at 10 µM was -2.95%.

For the compound `Cc1cc(C(=O)N2CCCS2(=O)=O)c(C)o1`, the cytotoxicity at 10 µM was -11.1%.

In the case of `O=C(C1CC1)N1CC[C@H](c2nnc(Cc3c[nH]c4ccccc34)o2)C1`, the cytotoxicity at 10 µM amounted to 4.09%.

For the compound `O=C(O)[C@@H]1CN(C(=O)CC2CCCC2)C[C@H]1c1ccc(F)cc1`, the cytotoxicity at 10 µM is -10.2%.

For the compound `N#CCCN(c1ccc(F)cc1)S(=O)(=O)CC1CCCCO1` (stereo unspecified), the cytotoxicity at 10 µM came out at 5.65%.

Take `Cc1nn(-c2ncnc3[nH]cnc23)c2c1C(CC(C)C)CC(=O)N2` (stereo unspecified): the cytotoxicity at 10 µM was found to be 11.2%.

As for `CCC(CO)N(Cc1ccco1)C(=O)c1cccnc1NC` (stereo unspecified), the cytotoxicity at 10 µM is 1.64%.

As for `Cc1cnn(C(C)C(=O)NCC2CCN(c3cnn(C)c(=O)c3)CC2)c1` (stereo unspecified), the cytotoxicity at 10 µM came to 2.81%.

As to `Cc1ccc(C)c(-n2ncc(NC(=O)NC3(C)CCOC3)c2C)c1` (stereo unspecified), the cytotoxicity at 10 µM was -41.6%.

With `Cn1ncc2c1C(COCC1CC1)CN(S(C)(=O)=O)C2` (stereo unspecified), the cytotoxicity at 10 µM is -73.6%.

As to `COc1cccc(-n2ccc3nc(N4CCCC4)ncc3c2=O)c1`, the cytotoxicity at 10 µM worked out at 5.92%.

With `CCCc1nccn1CCn1cnc2ccsc2c1=O`, the cytotoxicity at 10 µM stood at 0.0394%.

In the case of `Cc1ccc(C2CCCN2Cc2nc(-c3ccco3)no2)cc1` (stereo unspecified), the cytotoxicity at 10 µM was determined as 26.1%.

For the compound `CC(C)C1SCC(=O)Nc2c1cnn2-c1ccc(Cl)cc1F` (stereo unspecified), the cytotoxicity at 10 µM amounted to 17.2%.

With `CC(C(=O)N1CCC(Nc2cccnn2)CC1)n1ccnc1` (stereo unspecified), the cytotoxicity at 10 µM was -9.44%.

For the compound `CCOC(C)c1nc(CN2CCN(c3nccc(C)n3)CC2)cs1` (stereo unspecified), the cytotoxicity at 10 µM is -8.89%.

Consider `CS(=O)(=O)N[C@H]1CN(C(=O)CCc2ccc(=O)[nH]n2)C[C@@H]1C1CC1`, for which the cytotoxicity at 10 µM was determined as 1.56%.

In the case of `Cc1ccc(O)c(CNCC2CCCN2c2cccnn2)n1` (stereo unspecified), the cytotoxicity at 10 µM was -7.92%.

On to `O=C1[C@H]2CN(c3ncccn3)C[C@H]2CN1CC1CC1`, for which the cytotoxicity at 10 µM came to 4.41%.

In the case of `COc1nn(C)cc1C(=O)NCC1(O)CCOCC1`, the cytotoxicity at 10 µM was -14.7%.

Take `CN(C)c1cc(C2CCCN(C(=O)c3ccc(=O)[nH]n3)C2)ccn1` (stereo unspecified): the cytotoxicity at 10 µM was -9.04%.

Regarding `CCc1ccc(C(=O)Nc2cccc(CN3CCCC3C(N)=O)c2)cc1` (stereo unspecified), the cytotoxicity at 10 µM was -0.268%.

`O=C(c1ccco1)N(CC(F)(F)F)C1CCCOC1` (stereo unspecified): the cytotoxicity at 10 µM is -19.5%.

`c1ccc(CN2C[C@@H]3OCCN(c4ncccn4)[C@@H]3C2)nc1`: the cytotoxicity at 10 µM turned out to be 3.86%.

In the case of `Cc1nn(C)cc1C1CC(=O)Nc2c1cnn2C(C)C` (stereo unspecified), the cytotoxicity at 10 µM is -4.31%.

For the compound `CC(C)n1nnnc1-c1ccc(NC(=O)C(C)(C)C#N)cc1F`, the cytotoxicity at 10 µM is -7.36%.

Consider `COCCN1CCC2(CC1)CC(c1ccccc1)C(=O)N2C` (stereo unspecified), for which the cytotoxicity at 10 µM turned out to be 7.91%.

For `Cc1n[nH]c(C)c1NC(=O)CN1CCCC(CNC(=O)C(C)(C)C)C1` (stereo unspecified), the cytotoxicity at 10 µM is -4.64%.

With `CCC(C)N1CCc2c(C(=O)N3CCOCC3)n[nH]c2C1` (stereo unspecified), the cytotoxicity at 10 µM was determined as 1.88%.

In the case of `Cc1cc(N2CCCC(O)(CN(C)C)CC2)nc(-c2ccccc2)n1` (stereo unspecified), the cytotoxicity at 10 µM is -9.41%.

Regarding `COc1cccc2c1N(C(=O)c1ccc(C)nc1)CCC2`, the cytotoxicity at 10 µM is 1.36%.

Take `Cc1c(CN2CCCC(C(=O)Nc3ccccc3)C2)cc(C#N)n1C` (stereo unspecified): the cytotoxicity at 10 µM turned out to be 6.75%.

Regarding `COc1nn(C)c2c1CCCN(C(=O)c1cccn1C)C2`, the cytotoxicity at 10 µM came to 1.53%.

With `CCc1ccc(C(C)NC(=O)CCc2nc(-c3nnc[nH]3)no2)cc1` (stereo unspecified), the cytotoxicity at 10 µM is -1.98%.

`CC(C)CN1CCC2(C=C(C(=O)N(C)C)c3ccccc32)CC1`: the cytotoxicity at 10 µM was -97.4%.

For the compound `C[C@@H]1CN(C(=O)Nc2cccc(OC(F)F)c2)CC(C(N)=O)O1` (stereo partly specified), the cytotoxicity at 10 µM is 5.52%.

In the case of `CC(=O)N1CC(=O)N(c2cnn(C)c2)CC12CCN(CC1CC1)C2` (stereo unspecified), the cytotoxicity at 10 µM was -2.58%.

As for `Cc1nn(CC(=O)N2CCN(Cc3cn(C)nc3C)CC2)cc1Br`, the cytotoxicity at 10 µM was -6.28%.

Regarding `O=S(=O)(c1ccccc1)N1C[C@@H]2COC[C@]2(COCC2CC2)C1`, the cytotoxicity at 10 µM worked out at 10.2%.

Regarding `CC(C)c1cc(CN2CCC(CC(=O)O)CC2)no1`, the cytotoxicity at 10 µM was -2.53%.

Take `COCC(=O)N1C[C@@H](O)[C@H](N2CCN(c3ccccc3)CC2)C1`: the cytotoxicity at 10 µM is 2.7%.

As for `Cc1noc(C)c1CN(C)C(=O)C1(N)CCCCC1`, the cytotoxicity at 10 µM was 6.67%.
